Source: ChEMBL document CHEMBL5096213 (Bioorg Med Chem, 2022)
Values after ≈ are worked out from the molar mass of the structure shown.

system: Mycobacterium tuberculosis variant bovis; assay: Antimycobacterial activity against Mycobacterium bovis BCG Pasteur ATCC35734 assessed as inhibition of bacterial growth incubated for 5 days by broth microdilution method; assay type: functional; settings: BCG Pasteur ATCC35734, 120 h, time 5 day
Procedure, shortened: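 M. bovis BCG Pasteur grown to mid-log (OD600 0.4–0.6), seeded at OD600 0.05 into 2-fold serial compound dilutions in complete Middlebrook 7H9, neutral pH. Incubation 5 days, 37 °C, shaking 90 rpm, humidified. […] At least two experiments, means reported.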

| SMILES | MIC50 [µM] |
| --- | --- |
| Cc1cnc(C(=O)O)cn1 | 3200 (≈ 442 µg/mL) |
| O=C(O)c1cnc(Cl)cn1 | 1700 (≈ 270 µg/mL) |
| O=C(O)c1cnc2ccccc2n1 | 700 (≈ 122 µg/mL) |
| NC(=S)c1cnccn1 | 2700 (≈ 376 µg/mL) |
| O=C(O)c1cncnc1 | > 5000 |
| CC(=O)c1cnccn1 | > 5000 |
| O=C(O)c1ccnnc1 | > 4000 |
| O=C(O)c1cccnn1 | > 5000 |
| CCCC(=O)Nc1cnc(C(=O)O)c(N)n1 | > 4000 |
| CCCNc1cnc(C(=O)O)cn1 | 1400 (≈ 254 µg/mL) |
| O=C(O)c1cnc(O)cn1 | > 3000 |
| O=C(O)c1nccnc1N1CCSCC1 | > 5000 |
| CC(C)(C)Nc1nccnc1C(=O)O | 400 (≈ 78.1 µg/mL) |
| O=C(O)c1nccnc1Br | > 4000 |
| CCCNc1nccnc1C(=O)O | 200 (≈ 36.2 µg/mL) |
| CC(C)CNc1cnc(C(=O)[O-])cn1.[Na+] | 400 |
| CC(C)Nc1nccnc1C(=O)O | 20 (≈ 3.62 µg/mL) |
| O=C(O)c1nccnc1Nc1ccccc1 | 400 (≈ 86.1 µg/mL) |
| CC(=O)Nc1cnc(C(=O)O)c(N)n1 | > 4000 |
| Cc1nccnc1C(=O)O | 3500 (≈ 483 µg/mL) |
| CCCCNc1nccnc1C(=O)O | 600 (≈ 117 µg/mL) |
| CC(C)CN(C)c1cnc(C(=O)O)c(N)n1 | 700 (≈ 157 µg/mL) |
| CCN(CC)c1nccnc1C(=O)O | 3600 (≈ 703 µg/mL) |
| COc1nccnc1C(=O)O | 2700 (≈ 416 µg/mL) |
| CCC(=O)Nc1cnc(C(=O)O)cn1 | 3500 (≈ 683 µg/mL) |
| CNc1nccnc1C(=O)O | 700 (≈ 107 µg/mL) |

| SMILES | MIC50 [µM] |
| --- | --- |
| O=C(O)c1cnc(NC2CCC2)cn1 | > 2500 |
| CCCCN(C)c1nccnc1C(=O)O | 2300 (≈ 481 µg/mL) |
| O=C(O)c1nccnc1-c1ccccc1 | 1500 (≈ 300 µg/mL) |
| NS(=O)(=O)c1cnccn1 | > 4000 |
| CCCCN(C)c1cnc(C(=O)O)c(N)n1 | 200 (≈ 44.9 µg/mL) |
| CC(C)CNc1cncc(C(=O)[O-])n1.[Na+] | > 2500 |
| Cc1cccc(-c2nccnc2C(=O)O)c1 | 800 (≈ 171 µg/mL) |
| O=C(O)c1nccnc1N1CCCCC1 | > 2500 |
| Cc1ccccc1-c1nccnc1C(=O)O | > 5000 |
| CCNc1nccnc1C(=O)[O-].[Na+] | 400 |
| CCC(=O)Nc1cncc(C(=O)O)n1 | 200 (≈ 39 µg/mL) |
| O=C(O)c1nccnc1NCc1ccccc1 | 200 (≈ 45.8 µg/mL) |
| CC(C)C(=O)Nc1cnc(C(=O)O)c(N)n1 | > 4000 |
| O=C(O)c1nccnc1Cl | 1800 (≈ 285 µg/mL) |
| O=C(O)c1ncccn1 | > 4000 |
| CC(C)Nc1cnc(C(=O)O)c(N)n1 | 1200 (≈ 235 µg/mL) |
| O=C(O)c1cncc(-c2ccccc2)n1 | 1700 (≈ 340 µg/mL) |
| c1cnc(-c2nnn[nH]2)cn1 | > 4000 |
| CCNc1cnc(C(=O)[O-])cn1.[Na+] | 1800 |
| CC(C)CN(C)c1nccnc1C(=O)O | 3500 (≈ 732 µg/mL) |
| Nc1cnc(C(=O)O)cn1 | 800 (≈ 111 µg/mL) |
| CN(Cc1ccccc1)c1nccnc1C(=O)O | 700 (≈ 170 µg/mL) |
| COc1cnc(C(=O)O)cn1 | 3500 (≈ 539 µg/mL) |
| O=C(O)c1cnc(Br)cn1 | 2500 (≈ 507 µg/mL) |
| O=C(O)c1nccnc1N1CCC2(CC1)CC2 | > 2500 |
| O=C(O)c1nccnc1N1CCOCC1 | > 5000 |

| SMILES | MIC50 [µM] |
| --- | --- |
| O=C(O)c1cncc(O)n1 | > 2400 |
| O=C(O)c1cncc(Br)n1 | 3000 (≈ 609 µg/mL) |
| Nc1cncc(C(=O)O)n1 | 2600 (≈ 362 µg/mL) |
| O=C(O)c1nccnc1NC1CCCC1 | 400 (≈ 82.9 µg/mL) |
| O=C(O)c1ccncn1 | 2000 (≈ 248 µg/mL) |
| CC(C)CNc1nccnc1C(=O)[O-].[Na+] | 200 |
| O=C(O)c1cncc(Cl)n1 | 1000 (≈ 159 µg/mL) |
| CCNc1cncc(C(=O)[O-])n1.[Na+] | > 2500 |
| CCC(=O)Nc1nccnc1C(=O)O | 1500 (≈ 293 µg/mL) |
| O=C(O)c1nccnc1NC1CCC1 | 400 (≈ 77.3 µg/mL) |
| O=C(O)c1cncc(NC2CCC2)n1 | > 2500 |
| CC(=O)NS(=O)(=O)c1cnccn1 | > 4000 |
| Nc1nccnc1C(=O)O | 800 (≈ 111 µg/mL) |
| Cc1ccc(-c2nccnc2C(=O)O)cc1 | 1000 (≈ 214 µg/mL) |
| O=C(O)c1cnc(-c2ccccc2)cn1 | > 4000 |
| O=C(O)c1nccnc1O | > 4000 |
| COc1cncc(C(=O)O)n1 | 2000 (≈ 308 µg/mL) |
| Cc1cncc(C(=O)O)n1 | 2400 (≈ 332 µg/mL) |
| O=C(O)c1nccnc1N1CCCC1 | 4700 (≈ 908 µg/mL) |
| O=C(O)c1ccccn1 [2-PICOLINIC ACID] | 700 (≈ 86.2 µg/mL) |
| O=C(O)c1ccccc1 [BENZOIC ACID] | 2200 (≈ 269 µg/mL) |
| O=C(O)c1ccncc1 [ISONICOTINIC ACID] | 2700 (≈ 332 µg/mL) |
| O=C(O)c1cccnc1 [NIACIN] | 900 (≈ 111 µg/mL) |
| O=C(O)c1cnccn1 [PYRAZINOIC ACID] | 1000 (≈ 124 µg/mL) |

system: Mycobacterium tuberculosis variant bovis; assay: Potency index, ratio of pyrazinoic-acid MIC50 to test compound MIC50 for antimycobacterial activity against Mycobacterium bovis BCG Pasteur ATCC35734 assessed as inhibition of bacterial growth incubated for 5 days by broth microdilution method; assay type: functional; settings: time 5 day

| SMILES | Ratio |
| --- | --- |
| CC(C)CNc1cnc(C(=O)[O-])cn1.[Na+] | 2.5 |
| CC(C)CNc1cncc(C(=O)[O-])n1.[Na+] | 2.5 |
| CCNc1nccnc1C(=O)[O-].[Na+] | 2.5 |
| CCC(=O)Nc1cncc(C(=O)O)n1 | 5 |
| CCNc1cnc(C(=O)[O-])cn1.[Na+] | 2.5 |
| CC(C)CNc1nccnc1C(=O)[O-].[Na+] | 2.5 |
| CCNc1cncc(C(=O)[O-])n1.[Na+] | 2.5 |
